Experiment [1] concerns Candida albicans. In words: Antifungal activity against Candida albicans SN152 assessed as reduction in drug tolerance by measuring zone of inhibition at 25 ug incubated for 24 to 48 hrs by disk diffusion assay. The class given is functional, organism-based. To be noted: dose 25.0 µg, time 24-48 hrs. An outline of the steps: (§1)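 Plated onto casitone agar from 24 h, 30 °C YPAD-agar colonies suspended in PBS. Inoculum OD600 0.02 for C. albicans SN152, 0.025 for C. parapsilosis ATCC 22019 and C. tropicalis 660. Central 6-mm disk holding 25 µg drug. Plates incubated at 30 °C and imaged at 24 h (inhibition zone) and 48 h (tolerant colonies within the zone).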

A further experiment deals with Candida tropicalis. Put plainly: Antifungal activity against Candida tropicalis 660 assessed as reduction in drug tolerance by measuring zone of inhibition at 25 ug incubated for 24 to 48 hrs by disk diffusion assay. The class given is functional, organism-based. Particulars: dose 25.0 µg, time 24-48 hrs. An outline of the steps:
as §1

Experiment [2] concerns Candida parapsilosis. In words: Antifungal activity against Candida parapsilosis ATCC 22019 assessed as reduction in drug tolerance by measuring zone of inhibition at 25 ug incubated for 24 to 48 hrs by disk diffusion assay. The class given is functional, organism-based. To be noted: dose 25.0 µg, time 24-48 hrs. An outline of the steps:
as §1

The test system of experiment [3] is Candida albicans. Put plainly: Antifungal activity against Candida albicans SN152 harbouring erg3delta delta/erg11delta delta assessed as […] fungal growth inhibition at 64 ug/mL measured every 40 mins for 48 hrs by double dilution method. The class given is functional, organism-based. Particulars: dose 64.0 µg/ml. Summed up: (§2)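 erg3ΔΔ/erg11ΔΔ C. albicans taken from 24 h, 30 °C YPAD-agar colonies, brought to 1×10^-3 OD600 in PBS, then diluted 1:100 in YPAD. Serial twofold drug dilutions from 64 to 1 µg/mL in YPAD. OD600 read every 40 min over 48 h at 30 °C against no-drug and medium-blank controls. Triplicate wells, two independent experiments.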

The subject of experiment [4] is Candida parapsilosis. In words: Antifungal activity against Candida parapsilosis ATCC 22019 assessed as fungal growth inhibition incubated for 24 hrs by CLSI based broth double-dilution assay. The class given is functional. To be noted: Lodderomyces parapsilosis. Summed up:
(§3)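 CLSI M27-A3 broth microdilution with modifications in YPAD. Cells from 24 h, 30 °C YPAD-agar colonies brought to 1×10^-3 OD600 in PBS, then diluted 1:100. Twofold dilutions from 64 to 0.003 µg/mL. After 24 h at 30 °C, MIC80 taken as the lowest concentration giving ≥80% OD600 reduction versus no-drug wells. Triplicate wells, two independent experiments.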

Experiment [5] deals with Candida albicans. Put plainly: Antifungal activity against Candida albicans SN152 harbouring erg3delta delta/erg11delta delta assessed as […] fungal growth inhibition measured every 40 mins for 48 hrs by double dilution method. The class given is functional, organism-based. Particulars: dose 1-64 µg/ml. Summed up:
as §2

The test system of experiment [6] is Candida albicans. In words: Antifungal activity against Candida albicans SN152 harbouring erg3delta delta/erg11delta delta assessed as fungal growth inhibition incubated for 24 hrs by CLSI based broth double-dilution assay. The class given is functional. An outline of the steps:
as §3

Experiment [7] relates to Candida albicans. In words: Antifungal activity against Candida albicans SN152 assessed as fungal growth inhibition incubated for 24 hrs by CLSI based broth double-dilution assay. The class given is functional. Summed up: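 Broth double-dilution per CLSI M27-A3 (minor modifications); colonies from YPAD agar (24 h, 30 °C) suspended in PBS to 1 × 10^-3 OD600 then diluted 1:100 into YPAD; serial twofold dilutions 64–0.003 μg/mL in YPAD; 24 h at 30 °C; OD600 read; MIC80 = lowest concentration reducing OD600 ≥80% versus no-drug wells; triplicate, two independent experiments.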

Experiment [8] deals with Candida albicans. In words: Antifungal activity against Candida albicans SN152 harbouring erg3delta delta/erg11delta delta assessed as […] fungal growth inhibition at 1 to 64 ug/mL measured every 40 mins for 48 hrs by double dilution method. The class given is functional, organism-based. To be noted: dose 1-64 µg/ml. An outline of the steps:
as §2

In brackets after ≈: the same amount, converted by molar mass. Activity calls are given as the source filed them. The rule behind the calls is not given here.

Turning to `C[C@@H](c1ncncc1F)[C@](O)(Cn1cncn1)c1ccc(F)cc1F` [VORICONAZOLE], the result in the experiment on Candida albicans [1] and with Candida parapsilosis [2] was inactive. Besides, the outcome in the experiment on Candida tropicalis and with Candida albicans [3] was Active. Besides, the MIC80 in the experiment on Candida parapsilosis [4] was found to be 0.015 µg/mL (≈ 0.0429 µM).
In the case of `CC(C)Cc1ccc(C(C)C(=O)O)cc1` (centres undefined), the Activity entry in the experiment with Candida albicans [5] was “Dose-Dependent Effect”.
The same measure, in the same setting: the result for `CC(C(=O)O)c1ccc(-c2ccccc2)c(F)c1` (centres undefined) reads “Dose-Dependent Effect”.
As for `C[C@H](C(=O)NC[C@](O)(Cn1cncn1)c1ccc(F)cc1F)c1ccc(-c2ccccc2)c(F)c1`, the result in the experiment on Candida albicans [1], in the experiment with Candida tropicalis and in the experiment on Candida parapsilosis [2] was Active. Moreover, the MIC80 with Candida albicans [6] stood at 64 µg/mL (≈ 133 µM); with Candida albicans [7], 0.007 µg/mL (≈ 0.0146 µM); with Candida parapsilosis [4], 0.5 µg/mL (≈ 1.04 µM). Moreover, in the experiment with Candida albicans [5], the Activity entry was “Dose-Dependent Effect”.
Regarding `OC(Cn1cncn1)(Cn1cncn1)c1ccc(F)cc1F`, the result in the experiment with Candida albicans [1], in the experiment on Candida albicans [8] and in the experiment with Candida parapsilosis [2] was inactive. The outcome with Candida tropicalis was Active.
As for `CC(C)Cc1ccc([C@H](C)C(=O)NC[C@](O)(Cn2cncn2)c2ccc(F)cc2F)cc1`, the result in the experiment on Candida albicans [1], in the experiment with Candida tropicalis and in the experiment with Candida parapsilosis [2] was Active. Moreover, the values for the MIC80 in the experiment with Candida albicans [6] and in the experiment on Candida albicans [7] were 64 µg/mL (≈ 145 µM) and 0.003 µg/mL (≈ 0.00678 µM), respectively. Besides, the Activity result in the experiment with Candida albicans [5] was “Dose-Dependent Effect”.

The values are drawn from ChEMBL document CHEMBL5042534, “Fluconazole-COX Inhibitor Hybrids: A Dual-Acting Class of Antifungal Azoles” (2022).
